Measurements taken from ChEMBL document CHEMBL1126655, “Synthesis and antiviral activity of novel isonucleoside analogs” (J Med Chem, 1993).

What was measured:
Type in all cases: functional
[1] = test system: Human betaherpesvirus 5; test: Antiviral activity against Human cytomegalovirus (AD169 strain); conditions: read-out: ID50 (the source's name)
How it was run: (§1)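 WI-38 monolayers were infected, with virus adsorbed for 1–2 h. They were then overlaid with EMEM maintenance medium (1% carboxymethyl cellulose, 2.5% FBS) containing duplicate drug dilutions. Monolayers were stained after 4–6 days at 37 °C. ID50 was taken as the concentration giving 50% plaque reduction versus virus controls. Titrations were done in duplicate.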

[2] = test system: WI-38; test: Tested for growth inhibition against WI-38 cells; conditions: Homo sapiens, read-out: ID50 (the source's name)
How it was run: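 WI-38 cells seeded at 1.2 × 10^6 per well, incubated overnight at 37 °C, then refed with growth medium (EMEM, 10% FBS) holding serial drug dilutions or none, for 3 more days at 37 °C. Quadruplicate cultures per concentration trypsinized and counted daily for viable cells by trypan blue exclusion.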

[3] = test system: Human alphaherpesvirus 2; test: Antiviral activity against Herpes simplex virus-2 (thymidine kinase deficient strains isolated as BVaraU resistant mutants of HSV-1 (KOS)); conditions: read-out: ID50 (the source's name)
[4] = test system: Human alphaherpesvirus 1; test: Antiviral activity against Herpes simplex virus-1 (thymidine kinase deficient strains isolated as BVaraU resistant mutants of HSV-1 (KOS)); conditions: read-out: ID50 (the source's name); how it was run: as §1
[5] = test system: Human alphaherpesvirus 1; test: Antiviral activity against Herpes simplex virus-1 (Schooler strain); conditions: read-out: ID50 (the source's name); how it was run: as §1
[6] = test system: Human alphaherpesvirus 3; test: Antiviral activity against Varicella zoster virus (Ellen strain); conditions: read-out: ID50 (the source's name); how it was run: as §1
[7] = test system: Vaccinia virus; test: Antiviral activity against vaccinia virus (CL strain); conditions: Orthopoxvirus vaccinia; read-out: ID50 (the source's name)
[8] = Antiviral activity against Herpes simplex virus-1 (KOS strain); conditions: Human alphaherpesvirus 1; read-out: ID50 (the source's name); how it was run: as §1

Compound | IC50 [1] [µM] | IC50 [2] [µM] | IC50 [3] [µM] | IC50 [4] [µM] | IC50 [5] [µM] | IC50 [6] [µM] | IC50 [7] [µM] | IC50 [8] [µM]
Nc1ncnc2c1ncn2[C@@H]1CO[C@H](CO)[C@H]1CO | 4 | 90 | 4 | 8 | 8 | 4 | 20 | 4
Cc1cn([C@@H]2CO[C@H](CO)[C@H]2CO)c(=O)[nH]c1=O | > 400 |  |  | > 400 | 4 | 20 |  | 8
